The target of test [1] is T1, Endothelin receptor type B (Homo sapiens, UniProt P24530).
T1 sequence (P24530 whole entry): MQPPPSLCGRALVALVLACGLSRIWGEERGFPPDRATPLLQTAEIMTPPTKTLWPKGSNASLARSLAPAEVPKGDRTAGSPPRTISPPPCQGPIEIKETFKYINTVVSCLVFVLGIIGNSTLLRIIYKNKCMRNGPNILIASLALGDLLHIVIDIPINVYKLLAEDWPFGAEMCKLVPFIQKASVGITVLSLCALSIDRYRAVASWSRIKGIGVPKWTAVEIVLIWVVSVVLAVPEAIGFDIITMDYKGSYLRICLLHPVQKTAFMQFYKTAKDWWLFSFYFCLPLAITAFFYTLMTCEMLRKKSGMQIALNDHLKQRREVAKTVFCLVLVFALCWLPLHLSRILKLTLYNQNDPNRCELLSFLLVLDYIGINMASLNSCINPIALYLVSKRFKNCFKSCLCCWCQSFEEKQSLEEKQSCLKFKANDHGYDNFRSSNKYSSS
The test can be described thus: Ability to inhibit specific binding of [125I]- -ET-1 to human GH cells which express endothelin B receptor. The class given is cell-based.

In test [2] the target is T2, Endothelin-1 receptor (Rattus norvegicus, UniProt P26684).
T2 sequence (P26684 whole entry): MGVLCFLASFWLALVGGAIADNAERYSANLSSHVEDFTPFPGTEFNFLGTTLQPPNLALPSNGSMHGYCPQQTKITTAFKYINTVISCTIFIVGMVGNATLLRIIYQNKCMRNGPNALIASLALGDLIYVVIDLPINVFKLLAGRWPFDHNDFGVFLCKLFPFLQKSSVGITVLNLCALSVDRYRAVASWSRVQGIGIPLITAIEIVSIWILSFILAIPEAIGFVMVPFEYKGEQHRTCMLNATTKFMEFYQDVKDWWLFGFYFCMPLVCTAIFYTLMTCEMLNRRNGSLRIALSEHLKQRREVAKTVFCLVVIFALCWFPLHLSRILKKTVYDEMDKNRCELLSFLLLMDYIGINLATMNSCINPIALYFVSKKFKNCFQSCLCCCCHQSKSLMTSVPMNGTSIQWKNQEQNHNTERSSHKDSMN
The test can be described thus: In vitro for specific binding of [125I]ET1 to A10 cell expressed in endothelin A receptor. Type of test: cell-based.

Test [3] deals with T3, Endothelin-1 receptor (Sus scrofa, UniProt Q29010).
T3 sequence (Q29010 whole entry): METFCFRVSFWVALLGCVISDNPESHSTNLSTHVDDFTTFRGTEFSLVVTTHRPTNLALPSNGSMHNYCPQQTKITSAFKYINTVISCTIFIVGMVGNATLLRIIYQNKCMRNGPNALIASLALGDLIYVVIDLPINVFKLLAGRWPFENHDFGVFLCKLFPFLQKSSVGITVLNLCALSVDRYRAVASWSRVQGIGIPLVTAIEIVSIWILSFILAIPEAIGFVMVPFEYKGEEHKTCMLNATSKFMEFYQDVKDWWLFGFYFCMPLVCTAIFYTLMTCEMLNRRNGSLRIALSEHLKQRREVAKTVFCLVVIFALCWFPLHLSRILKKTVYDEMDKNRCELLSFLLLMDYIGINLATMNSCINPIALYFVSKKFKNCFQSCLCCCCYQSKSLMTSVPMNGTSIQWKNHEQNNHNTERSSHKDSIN
As to the kind of experiment: In vitro inhibition of [125I]ET1 binding to Endothelin A receptor in porcine aortic membrane from endothelial cells. The class given is cell membranes. The following applies: in the assay text read “with endothelium removed” for “from endothelial cells”. An outline of the steps:
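Endothelium-free porcine aorta homogenized in 10 mM MOPS (pH 7.4) with 20% sucrose. Membranes spun 1000g 15 min, then supernatant 90000g 45 min, and resuspended in 5 mM HEPES-Tris. Incubated with 20 pM final 125I-ET-1 and graded compound concentrations in 50 mM Tris-HCl pH 7.4, 0.1% BSA, protease inhibitors, EDTA, 2 h at 25 °C. Filtered, washed, gamma-counted.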

For test [4], the target named is T1, Endothelin receptor type B. As to the kind of experiment: In vitro for specific binding of [125I]ET1 to GHcell expressed in Endothelin B receptor.

Each structure is given as a SMILES string.

A word on the IC50: it is the point on the concentration scale where inhibition reaches its midpoint. Low readings indicate higher potency, high ones lower potency.

Turning to `COc1cccc(Oc2c(NS(=O)(=O)c3ccc(C(C)(C)C)cc3)ncnc2OCCO)c1`, the figures for the IC50 (in test [1]; on Endothelin-1 receptor [2]; at Endothelin-1 receptor [3]) were 1100 nM, 230 nM and 160 nM, respectively. Turning to `Cc1ccc(-c2c(NS(=O)(=O)c3ccc(C(C)(C)C)cc3)ncnc2OCCOc2ncc(-c3ccco3)cn2)cc1`, the IC50 in test [4] worked out at 7 nM. In other words, the single-digit nanomolar range. With `CSc1cnc(OCCOc2ncnc(NS(=O)(=O)c3ccc(C(C)(C)C)cc3)c2-c2ccc(C)cc2)nc1`, in test [4], the IC50 was 220 nM.

Compound `Cc1ccc(-c2c(NS(=O)(=O)c3ccc(C(C)(C)C)cc3)ncnc2OCCOc2ncc(-c3cccs3)cn2)cc1` registered a 50% inhibitory concentration (IC50) in test [4] of 3.8 nM. Same read-out and setting: next, `Cc1ccc(-c2c(NS(=O)(=O)c3ccc(C(C)(C)C)cc3)ncnc2OCCOc2ncc(Br)cn2)cc1`: 38 nM.

On to `COc1ccccc1Oc1c(NS(=O)(=O)c2ccc(C(C)(C)C)cc2)nc(-c2ncccn2)nc1OCCO` [BOSENTAN SODIUM], for which the IC50 was found to be 1.4 nM at Endothelin-1 receptor [2] and 7.5 nM at Endothelin-1 receptor [3].
